Measured values pooled from the literature.
Lines come from different studies, so protocols differ.
Target: MAP kinase-interacting serine/threonine-protein kinase 2 (MKNK2, Homo sapiens, UniProt Q9HBH9)

With `COc1ncc2cc3ccccc3nc2c1C#N` the remaining binding was 98% (cell-free assay, competition with immobilised ligand; 5 µM).
The remaining binding of `Cc1cnc(Nc2ccc(C(=O)N3CCC(N4CCCC4)CC3)cc2)nc1-c1cc2ccccc2s1` is reported as 5.4% (binding, competition with immobilised ligand; 1 µM).
`CO[C@@H](C)c1c(Nc2ccc([C@H](N(C)C(=O)C3CCS(=O)(=O)CC3)C(F)(F)F)cc2)cnc2cc(Cl)nn12` gave a remaining binding of 100% (cell-free assay, competition with immobilised ligand; 1 µM).
`C[C@@H]1CN(c2ccc3ncc(-c4ccc5[nH]nc(C6CC6)c5c4)n3n2)C[C@H](C)O1` has a remaining binding of 45% (binding, competition with immobilised ligand; 0.5 µM).
The remaining binding of `Nc1ncc2c(n1)-c1c([nH]c3ccc(C#CC4CC4)cc13)CCCC2` is reported as 77% (binding, competition with immobilised ligand; 1 µM).
`Cn1nc(C(F)(F)F)cc1-c1cnc(N2CCc3cc(S(=O)(=O)Nc4c(F)cc(Cl)cc4F)cc(N4CCCC4=O)c32)nc1` has a remaining binding of 94% (cell-free assay, competition with immobilised ligand; 1 µM).
`O=C(NCCCN1CCOCC1)c1ccc(Nc2ncc(Cl)c(-c3ccc(Cl)s3)n2)cc1` gave a remaining binding of 55% (binding, competition with immobilised ligand; 1 µM).
With `CO[C@H]1CC[C@H](CNc2ccc(S(=O)(=O)NC(=O)c3ccc(N4CCN(CC5=C(c6ccc(Cl)cc6)CC(C)(C)CC5)CC4)cc3Oc3cnc4[nH]ccc4c3)cc2[N+](=O)[O-])CC1` the remaining binding was 73% (cell-free assay, competition with immobilised ligand; 1 µM).
`CN(C)c1nccc(-c2cnn3ncccc23)n1` has a remaining binding of 28% (binding; 1 µM).
The remaining binding of `O=c1nc(-c2ccccn2)sc2ccccc12` is reported as 100% (binding, competition with immobilised ligand; 1 µM).
For `COc1cc(C(=O)N2CCC(N3CCN(C)CC3)CC2)ccc1Nc1ncc2c(n1)N(C)c1ccccc1C(=O)N2C`, the remaining binding was 1.2% (binding, competition with immobilised ligand; 10 µM).
`CNC(=O)Nc1ccc2c(c1)[C@@]1(CC2)OC(=O)N(CC(=O)N(Cc2ccc(F)cc2)[C@@H](C)C(F)(F)F)C1=O` gave a remaining binding of 76% (cell-free assay, competition with immobilised ligand; 1 µM).
With `O=C(c1ccc(Nc2nccc(-c3cc4ccccc4s3)n2)cc1)N1CCC(N2CCCC2)CC1` the remaining binding was 4.6% (binding, competition with immobilised ligand; 1 µM).
`COc1cnc(Nc2cccc(S(N)(=O)=O)c2)nc1N1CCN(c2ccccc2)CC1` gave a remaining binding of 59% (binding, competition with immobilised ligand; 1 µM).
The remaining binding of `C[C@@H]1CCN(c2nccc(-c3cnn4ncccc34)n2)C1` is reported as 11% (binding; 1 µM).
`O=C(Nc1c[nH]nc1C(=O)NC1CCNCC1)c1cc(F)cc(F)c1` has a remaining binding of 100% (binding, competition with immobilised ligand; 1 µM).
With `COc1ccnn2ncc(-c3ccnc(N(C)C)n3)c12` the remaining binding was 78% (binding; 1 µM).
`CNCc1ccccc1-c1csc([C@H](C)Nc2nc(C)nc3cc(OC)c(OC)cc23)c1` has a remaining binding of 71% (cell-free assay, competition with immobilised ligand; 1 µM).
The remaining binding of `FC(F)(F)Oc1cccc(-c2cnc3ccc(-c4ccncc4)nn23)c1` is reported as 21% (cell-free assay, competition with immobilised ligand; 5 µM).
`F[C@@H]1CCN(c2nccc(-c3cnn4ncccc34)n2)C1` gave a remaining binding of 68% (binding; 1 µM).
`COCCOc1nc(-c2ccc(Cl)nc2)nc2c1CN(C(=O)c1ncn3ccccc13)CC2` has a remaining binding of 100% (cell-free assay, competition with immobilised ligand; 0.1 µM).
The remaining binding of `CC1CCCN1c1nccc(-c2cnn3ncccc23)n1` (stereo not shown) is reported as 46% (binding; 1 µM).
For `CNC(=O)c1ccc(Nc2ncc(C(F)(F)F)c(NCc3nccnc3N(C)S(C)(=O)=O)n2)cc1`, the remaining binding was 100% (cell-free assay, competition with immobilised ligand; 0.1 µM).
`N[C@H]1CCN(c2nccc(-c3cnn4ncccc34)n2)C1` has a remaining binding of 21% (binding; 1 µM).
`N#Cc1ccccc1CSc1nnc2c(n1)[nH]c1ccccc12` gave a remaining binding of 95% (binding, competition with immobilised ligand; 10 µM).
